Laboratory results published in ChEMBL document CHEMBL4513216, “Probing the Open Global Health Chemical Diversity Library for Multistage-Active Starting Points for Next-Generation Antimalarials” (ACS Infect Dis, 2020).

Test: Toxicity liver stage against HepG2, at 10uM
Assay type: cell-based
Design: test concentration 10 uM, cell line HepG2-A16-CD81EGFP
Details: human, HepG2-A16-CD81EGFP cells; read-out: INHIBITION
Method in brief: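 Uninfected HepG2-A16-CD81EGFP cells, 3 × 10^3 per well, 1536-well, plated on prespotted compound at 10 μM final, parasite-free screening media added to match infected plates; puromycin 10 μM positive, DMSO 0.5% negative; run in parallel with 48 h PbLuc assay at 37 °C, 5% CO2; viability by CellTiter-Glo luminescence, normalized to controls.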

| SMILES | cytotoxicity at 10 µM [%] |
| --- | --- |
| c1cnn(C2CN(c3nc(-c4ccncc4)nc4c3CCC4)C2)c1 | -43 |
| N#CC1(NC(=O)Cn2nnc(-c3cc4ccccc4o3)n2)CCCC1 | 0.696 |
| CCn1c(Cn2cncn2)nnc1C1CCN(C2CCOCC2)CC1 | 9.23 |
| O=C(NCC(O)Cc1ccccc1)c1ccc2[nH]c(=O)[nH]c2c1 (stereo not drawn) | 4.14 |
| CCC(=O)N1CCC(Cc2ccccc2-c2cccc(C)c2)(C(N)=O)C1 (stereo not drawn) | -27.5 |
| Cc1cc(C(=O)N2CC(O)CO2)c2cccc(C)c2n1 (stereo not drawn) | 7.13 |
| CC(C)Oc1ccccc1CNC(=O)N(C)CC(F)F | -41.5 |
| COc1ccccc1CC1CCN(C(=O)CCc2ccccn2)CC1 | -3.2 |
| Cc1nc(C)n(C2CCCN(C(=O)c3sccc3C)C2)n1 (stereo not drawn) | -8.93 |
| Cc1cc(C)c(CNC(=O)N2CCNC(=O)C2)c(=O)[nH]1 | -0.535 |
| CC(C)(C)C(=O)N1CCC(n2nc(-c3ccco3)ccc2=O)CC1 | -15.4 |
| Cc1ccc(CNCCC(O)(c2nccn2C)C(F)(F)F)o1 (stereo not drawn) | 1.18 |
| Cc1cnc(NC(=O)C(C)n2ccc(C(F)(F)F)n2)s1 (stereo not drawn) | 1.75 |
| CN(C)CCN1CCC(CNCc2c[nH]nc2C(C)(C)C)CC1 | -3.21 |
| Cc1noc(CCCC(=O)NCCc2cc3ccccc3[nH]2)n1 | 1.38 |
| FC(F)(F)c1nc(C2CCCNC2)no1 (stereo not drawn) | 5.25 |
| Cc1cc(NC(=O)NCC2(O)CCCC2)ccn1 | -6.36 |
| Cn1cc(Cl)cc1C(=O)N1CCN(CCc2cccs2)CC1 | -11.8 |
| C[C@]1(O)CN(Cc2ncccc2F)CC[C@@H]1Oc1cccc(F)c1 | -2.11 |
| Cc1cc(C)n2nc(C(=O)N[C@H]3C[C@H]4CN(C)CCN4C3)cc2n1 | -0.671 |
| Cn1cncc1CN1CCc2nc3sccc3c(=O)n2CC1 | -3.75 |

| SMILES | cytotoxicity at 10 µM [%] |
| --- | --- |
| O=C(COC1CCCCC1)Nc1ccn(CCc2ccncc2)n1 | -3.87 |
| O=C(c1cc2c(s1)CCCC2)N1CCc2nc(C3CCCN3)ncc2C1 (stereo not drawn) | -3.04 |
| CN(Cc1ccc(F)cc1)CC1(O)CCN(C(=O)c2cccn2C)C1 (stereo not drawn) | -3.19 |
| CNc1ncc(CN(C)C(=O)c2ccccc2C2CCNC2)cn1 (stereo not drawn) | 0.272 |
| CC1c2ncc(Cn3cncn3)n2CCN1C1CCOCC1 (stereo not drawn) | 4.28 |
| COc1ccc(CNC2CCN(c3ccccc3)C2)c(OC)c1OC (stereo not drawn) | 7.49 |
| COc1ccc(C)cc1C(C)NCc1cccn1C (stereo not drawn) | -5.89 |
| CCOCC1CN(Cc2cccnc2)Cc2nn(C)cc21 (stereo not drawn) | -81.6 |
| Cc1ncc2c(n1)CCN(CCCc1nc3ccccc3o1)C2 | -18.7 |
| Cc1cccnc1Nc1nccc(C2CN(CC(N)=O)C2)n1 | -34.3 |
| NC(=O)c1ccc(CN2C(=O)C3(CCNCC3)Nc3ccccc32)cc1 | -6.38 |
| C=C(C)COc1ccccc1C(=O)NCCc1cc(O)nc(C)n1 | -0.355 |
| CC(=O)N1CCC(NC(=O)c2ccccc2-n2cnnn2)CC1 | 6.87 |
| Cc1csc(CN2CCC3(CC2)COC(COCC2CC2)C3)n1 (stereo not drawn) | -108 |
| O=C(CN1CCc2cncnc2C1)NC(c1ccccc1)C1CC1 (stereo not drawn) | -9.1 |
| COCCNc1cc(-c2cccc(C(=O)O)c2C)c2cc[nH]c2n1 | -3.85 |
| Cc1ccc(S(=O)(=O)N2CCN(C)c3ccncc32)cc1F | 9.21 |
| CN(Cc1ccc(N(C)C)cc1)C(=O)CS(=O)(=O)c1ccc(Cl)cc1 | 22.2 |
| CNS(=O)(=O)c1ccccc1N1CCN(C(=O)C(C)C)CC1 | 4 |
| CCC(=O)NCc1ccc(N2CCCCC2)cc1 | -6.89 |
| Cc1c(C2SCC(=O)Nc3c2c(O)nn3C2CCCCC2)cnn1C (stereo not drawn) | 0.618 |

| SMILES | cytotoxicity at 10 µM [%] |
| --- | --- |
| O=C1CC(NCc2ccc(OC(F)F)cc2)CN1Cc1cccc(F)c1 (stereo not drawn) | -5.29 |
| CCn1ccc(NC(=O)CN2C(=O)C(C)(C)c3ccccc32)n1 | -16.9 |
| O=C(c1cccs1)N1CCC(Cn2nc(-c3ccco3)ccc2=O)CC1 | -2.21 |
| CCOCCCC(=O)NCc1ccnc(N2CCN(C)CC2)c1 | -10.9 |
| Cc1ccc(N(CCC#N)C(=O)CN2CCCC2c2ccsc2)cc1 (stereo not drawn) | -9.01 |
| COCC(=O)N1CCCN(Cc2cc(C(C)C)no2)CC1 | 5.97 |
| O=C1CC2(CCN(c3nncs3)C2)CN1c1cccc(F)c1 (stereo not drawn) | -3.36 |
| Cc1nccn1CCC1CCN(c2ccncn2)CC1 | -9.14 |
| CC(C)CC1(C(=O)NCc2nncn2C2CC2)CCC1 | -1.22 |
| CC(C)=CCN1CCOC(Cn2cccn2)C1 (stereo not drawn) | 2.4 |
| Cc1cccc(OCCNC(=O)CN2CCN(C)CC2C)c1 (stereo not drawn) | -2.66 |
| COCCCN1CCC(NC2CSCCc3ccccc32)CC1 (stereo not drawn) | -3.32 |
| Cn1cccc1C(=O)N1CCO[C@H]2[C@H](OCc3cccnc3)CC[C@@H]21 | 7.2 |
| Cc1cnn(CC2CN(Cc3nc4cccnc4[nH]3)CCO2)c1 (stereo not drawn) | -1.04 |
| CCNC(=O)[C@@H]1C[C@@H](n2cc(CN(CC)CC)nn2)CN1 | 0.334 |
| O=C(NCc1ccco1)c1cccc(CN2CCCC2CO)c1 (stereo not drawn) | -3.13 |
| CN(Cc1cnn(C)c1)S(=O)(=O)N1CCc2ccccc2C1 | -6.47 |
| O=C(O)CNc1cc(-c2cc(C3CC3)ncn2)c2cc[nH]c2n1 | 7.69 |
| Cc1cc(CN(C)S(=O)(=O)N2CCCC2c2ccc(C)o2)no1 (stereo not drawn) | 3.33 |
| Cc1csc([C@H]2C[C@@H]3CCN(Cc4cnn(C)c4)C[C@H]3O2)n1 | -3.9 |
| Cc1cc(C2CCCCN2C(=O)CN2C(=O)OC(C)(C)C2=O)no1 (stereo not drawn) | 3.35 |

| SMILES | cytotoxicity at 10 µM [%] |
| --- | --- |
| CC(CNS(=O)(=O)c1cccc(Cl)c1)N1CCN(C)CC1 (stereo not drawn) | 9.26 |
| N#Cc1ccccc1CC1CCCS(=O)(=O)C1 (stereo not drawn) | -3.11 |
| CCC(CC)NC(=O)Cn1nc(C)nc1-c1ccccc1 | -7.22 |
| CC(C)NC(=O)[C@H]1C[C@H]2CN(C(=O)NCc3ccccc3)C[C@@H]1O2 | 5.5 |
| O=S(=O)(Nc1cn[nH]c1)c1ccc(Br)c(F)c1 | 0.462 |
| COc1ccccc1C1(CNc2cn[nH]c(=O)c2Cl)CC1 | 54.8 |
| O=C(c1cccc(OC2CCCC2)c1)N1CCCC(n2cncn2)C1 (stereo not drawn) | -10.3 |
| O=C(c1cccc(CN2CCCC2)c1)N1CCCC(n2cncn2)C1 (stereo not drawn) | -11.9 |
| CC(C)NC(=O)C[C@@H]1CCNC[C@@H]1Cc1cc(-c2ccccc2)on1 | -0.626 |
| CCO[C@H]1CN(CC2CC2)[C@@H]2CCCO[C@H]12 | -105 |
| CC1CN(C)c2ccccc2N(C(=O)c2ccc(=O)n(C)c2)C1 (stereo not drawn) | -3.51 |
| CC(C)n1nc(CNc2ncccn2)c2c1CN(S(C)(=O)=O)CC2 | -138 |
| CCCc1nc(C)c(C(=O)NCc2ccc(C)n2C)s1 | 16.5 |
| COc1ccccc1CN(Cc1nc(C)no1)C1CC1 | 2.77 |
| COCC1c2nnn(C)c2CCN1C(=O)Cc1ccc2c(c1)OCO2 (stereo not drawn) | 9.46 |
| CCN1CCC(NC(=O)CNC(C)Cn2cccn2)CC1 (stereo not drawn) | 9.19 |
| NCC1(c2cccc(C(F)(F)F)c2)CCCCC1 | -8.66 |
| c1cnc(NCc2cncc3c2CCN(Cc2ccsc2)C3)nc1 | -74.4 |
| CN(Cc1cnn(C)c1)S(=O)(=O)N1CCCCCC1 | -1.43 |
| COC(=O)N1CCCN(C(=O)NCc2ccc(Cl)s2)CC1 | 1.76 |
